Experimental findings from ChEMBL document CHEMBL3233000, “Cytotoxic ent-kaurane diterpenoids from Isodon wikstroemioides” (J Nat Prod, 2014) are described below.

Type in all cases: functional, cell-based
For one experiment, the system named is A549. The experiment is described as follows: Cytotoxicity against human A549 cells assessed as growth inhibition after 48 hrs by MTS assay. The following applies: A549, 48 h. Put shortly:
(§1)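 Cell lines from ATCC, grown in RPMI-1640 or DMEM with 10% FBS at 37 °C, 5% CO2. Cells seeded, incubated 12 h at 37 °C, then screened at 40 μM for 48 h with MTS read-out. Where growth inhibition reached 50%, retested at 0.064, 0.32, 1.6, 8 and 40 μM in triplicate. Cisplatin and paclitaxel were positive controls. IC50 by Reed and Muench method.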

A further experiment has as its system HL-60. The experiment is described as follows: Cytotoxicity against human HL60 cells assessed as growth inhibition after 48 hrs by MTS assay. Conditions: HL-60, 48 h. Put shortly:
as §1

In another experiment the test system is MCF7. The experiment in a line: Cytotoxicity against human MCF7 cells assessed as growth inhibition after 48 hrs by MTS assay. The following applies: MCF7, 48 h. Put shortly:
as §1

The next experiment relates to SMMC-7721. The experiment in a line: Cytotoxicity against human SMMC7721 cells assessed as growth inhibition after 48 hrs by MTS assay. The following applies: SMMC-7721, 48 h. The method in brief: as §1
In another experiment the test system is SW480. The experiment in a line: Cytotoxicity against human SW480 cells assessed as growth inhibition after 48 hrs by MTS assay. Conditions: SW480, 48 h. The method in brief:
as §1

In the next experiment the test system is RAW264.7. The experiment in a line: Inhibition of nitric oxide production in LPS-stimulated mouse RAW264.7 cells after 18 hrs by griess reagent based plate reader analysis. Conditions: RAW264.7, 18 h. Put shortly: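 RAW264.7 macrophages seeded at 2 × 10^5 cells/well. Treated with serial dilutions (top concentration 25 μM), then stimulated with LPS 1 μg/mL for 18 h. Supernatant NO measured with Griess reagents, absorbance 550 nm. MG-132 was the positive control. Viability was checked in parallel by MTT (595 nm) to exclude cytotoxic interference.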

For the compound `C=C1C(=O)[C@]23C[C@H]1CC[C@H]2[C@]1(CO)CCC[C@](C)(CO)[C@H]1C[C@H]3O`, the IC50 in the experiment with A549 is more than 10 µM; with HL-60, more than 10 µM; with MCF7 it was 7300 nM; in the experiment with SMMC-7721, 7.1 µM; in the experiment with SW480, 4000 nM; with RAW264.7 it was 2800 nM.
Take `C=C1C(=O)[C@]23C[C@H]1C[C@H](OC(C)=O)[C@H]2[C@]1(C)[C@@H](OC(C)=O)C[C@H](O)C(C)(C)[C@H]1C(=O)[C@@H]3OC(C)=O` [ADENANTHIN]: the IC50 in the experiment with A549 is 3.3 µM; with HL-60 it was 3.6 µM; in the experiment on MCF7, 2800 nM; in the experiment on SMMC-7721, 4 µM; in the experiment on SW480, 2000 nM; with RAW264.7 it was 3300 nM.
As for `C=C1C(=O)[C@@]23[C@H](O)C[C@@H]4[C@@](C)(COC(C)=O)CCC[C@@]4(C)[C@@H]2C[C@H](O)[C@@H]1[C@H]3O` [ALBOPILOSIN A], the 50% inhibitory concentration (IC50) with A549 came to 3.2 µM; in the experiment with HL-60 it was 2 µM; in the experiment with MCF7, 1700 nM; in the experiment on SMMC-7721, 1.4 µM; in the experiment on SW480, 900 nM; in the experiment with RAW264.7 it was 1900 nM.
Regarding `C=C1C(=O)[C@@]23[C@H](O)C[C@@H]4[C@@](C)(CO)CCC[C@@]4(C)[C@@H]2CC[C@@H]1[C@H]3O` [EXCISANIN C], the IC50 with A549 was found to be 2.1 µM; in the experiment on HL-60 it was 3 µM; in the experiment with MCF7, 1600 nM; in the experiment with SMMC-7721, 2.7 µM; with SW480, 1300 nM; with RAW264.7, 1000 nM.
Turning to `C=C1C(=O)[C@@]23[C@H](O)C[C@@H]4C(C)(C)CCC[C@@]4(C)[C@@H]2C[C@H](O)[C@@H]1[C@H]3O` [ISOSCOPARIN L], the IC50 was 0.8 µM in the experiment with A549; 0.5 µM in the experiment with HL-60; 400 nM with MCF7; 1.2 µM in the experiment on SMMC-7721; 600 nM in the experiment with SW480; 800 nM in the experiment with RAW264.7.
For `C=C1C(=O)[C@@]23[C@H](O)C[C@H]4[C@@](C)(CCC[C@]4(C)C=O)[C@@H]2C[C@H](O)[C@@H]1[C@H]3O` [MACROCALYXIN C], the IC50 with A549 was more than 10 µM; in the experiment on HL-60, 3.7 µM; in the experiment with MCF7, 3700 nM; in the experiment on SMMC-7721 it was 4 µM; in the experiment with SW480, 2100 nM; with RAW264.7, 2700 nM.
As for `C=C1C(=O)[C@@]23[C@H](O)C[C@@H]4C(C)(C)CCC[C@@]4(C)[C@@H]2[C@@H](O)C[C@@H]1[C@H]3O` [PHYLLOSTACHYSIN F], the concentration for half-maximal inhibition (IC50) in the experiment with A549 was 2.3 µM; in the experiment on HL-60, 3.3 µM; with MCF7 it was 1500 nM; in the experiment with SMMC-7721, 2.1 µM; in the experiment with SW480, 1100 nM; in the experiment with RAW264.7 it was 1000 nM.
With `C=C1C(=O)[C@@]23[C@H](O)C[C@@H]4C(C)(C)CCC[C@@]4(C)[C@@H]2[C@@H](O)[C@H](O)[C@@H]1[C@H]3OC(C)=O` [RABDOKUNMIN A], the IC50 in the experiment on A549 was more than 10 µM; with HL-60 it was 8.8 µM; in the experiment on MCF7 it was more than 10000 nM; with SMMC-7721, 5.8 µM; in the experiment on SW480, 4700 nM; in the experiment on RAW264.7, 7200 nM.
On to `C=C1C(=O)[C@@]23[C@H](O)C[C@@H]4C(C)(C)CCC[C@@]4(C)[C@@H]2[C@@H](O)[C@H](O)[C@@H]1[C@H]3O` [RABDOLOXIN B], for which the IC50 in the experiment with A549 amounted to 4.4 µM; in the experiment on HL-60, 2.9 µM; with MCF7, 3000 nM; with SMMC-7721, 3.4 µM; in the experiment with SW480 it was 2400 nM; in the experiment on RAW264.7 it was 1900 nM.
